pIC50: −log10 of the molar value. Calls of active or inactive are those of the source. The rule behind the calls is not given here.
Legend:
Plasma [1] = assay: Fraction unbound in human plasma; type: ADME, cell-free
Plasma [2] = assay: Fraction unbound in rat plasma; type: ADME, cell-free
[3] = target: T1, Transient receptor potential cation channel subfamily V member 4 (Homo sapiens, UniProt Q9HBA0); assay: Antagonist activity at human recombinant TRPV4 expressed in BacMam virus infected HEK MSRII cells assessed as inhibition of GSK634775-induced calcium […] treated 10 mins prior to TRPV4 agonist, GSK634775 by FLIPR assay
[4] = target: Transient receptor potential cation channel subfamily V member 4 (Rattus norvegicus, UniProt Q9ERZ8); assay: Antagonist activity at rat TRPV4
[5] = target: Sodium channel protein type 5 subunit alpha (Homo sapiens, UniProt Q14524); assay: Inhibition of human Nav1.5 expressed in HEK293 cells at >10 uM; type: cell-based
Rattus norvegicus [6] = assay: Effect on mean arterial pressure in Sprague-Dawley rat at 3 to 10 mg/kg, iv; type: ADME, organism-based, Artery; set-up: dose 3-10 mg/kg, route intravenous; settings: in vivo
How it was run: (§1)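 Rats given vehicle, 3 or 10 mg/kg iv 30 min before iv challenge with the TRPV4 agonist GSK1016790A at rising doses. Mean arterial pressure recorded during pretreatment and after agonist. Pulmonary edema scored as wet lung weight/body weight ratio, compared with vehicle-treated rats. Plasma drug levels measured at both doses.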

[7] = Oral bioavailability in Sprague-Dawley rat at 2 mg/kg by HPLC-MS/MS analysis; type: ADME, organism-based; settings: in vivo
[8] = (§2) Half life in Sprague-Dawley rat plasma at 2 mg/kg, po by HPLC-MS/MS analysis; type: ADME, organism-based; set-up: dose 2 mg/kg, route oral; settings: Sprague-Dawley, plasma
[9] = target: Transient receptor potential cation channel subfamily V member 4 (Rattus norvegicus) (UniProt Q9ERZ8); assay: Agonist activity at rat TRPV4
[10] = target: Voltage-dependent L-type calcium channel subunit alpha-1C (Homo sapiens, UniProt Q13936); assay: Inhibition of human Cav1.2 expressed in HEK293 cells assessed as decrease in calcium […] at >10 uM by FLIPR analysis; type: cell-based
Rattus norvegicus [11] = assay: Decrease in lung/body weight ratio in GSK1016790A-induced Sprague-Dawley rat pulmonary edema model at 10 mg/kg, iv administered 30 mins prior to GSK-1016790A injection; type: functional, organism-based; set-up: dose 10 mg/kg; how it was run: as §1
[12] = Clearance in Sprague-Dawley rat plasma at 1 mg/kg, iv by HPLC-MS/MS analysis; type: ADME, organism-based; set-up: dose 1 mg/kg, route intravenous
[13] = target: T1, Transient receptor potential cation channel subfamily V member 4; assay: Agonist activity at human TRPV4
Rattus norvegicus [14] = assay: Decrease in lung/body weight ratio in GSK1016790A-induced Sprague-Dawley rat pulmonary edema model at 3 mg/kg, iv administered 30 mins prior to GSK-1016790A injection; type: functional, organism-based; set-up: dose 3 mg/kg; how it was run: as §1
Rattus norvegicus [15] = assay: Reduction of GSK-1016790A-induced decrease in mean arterial pressure in iv dosed Sprague-Dawley rat administered 30 mins prior to GSK-1016790A injection; type: functional, organism-based; settings: Artery; how it was run: as §1
[16] = target: Potassium voltage-gated channel subfamily A member 5 (Homo sapiens) (UniProt P22460); assay: Inhibition of human Kv1.5 expressed in CHO cells assessed as decrease in channel current at > 10 uM by patch clamp analysis; type: cell-based
Plasma [17] = assay: as §2; type: ADME, organism-based; set-up: dose 2 mg/kg, route oral; settings: in vivo, BLD = below limit of detection
Plasma [18] = assay: Stability of the compound in Sprague-Dawley rat plasma at 1 mg/kg, iv by HPLC-MS/MS analysis; type: ADME, organism-based; set-up: dose 1 mg/kg, route intravenous; settings: in vivo

T1 sequence (Q9HBA0 whole entry): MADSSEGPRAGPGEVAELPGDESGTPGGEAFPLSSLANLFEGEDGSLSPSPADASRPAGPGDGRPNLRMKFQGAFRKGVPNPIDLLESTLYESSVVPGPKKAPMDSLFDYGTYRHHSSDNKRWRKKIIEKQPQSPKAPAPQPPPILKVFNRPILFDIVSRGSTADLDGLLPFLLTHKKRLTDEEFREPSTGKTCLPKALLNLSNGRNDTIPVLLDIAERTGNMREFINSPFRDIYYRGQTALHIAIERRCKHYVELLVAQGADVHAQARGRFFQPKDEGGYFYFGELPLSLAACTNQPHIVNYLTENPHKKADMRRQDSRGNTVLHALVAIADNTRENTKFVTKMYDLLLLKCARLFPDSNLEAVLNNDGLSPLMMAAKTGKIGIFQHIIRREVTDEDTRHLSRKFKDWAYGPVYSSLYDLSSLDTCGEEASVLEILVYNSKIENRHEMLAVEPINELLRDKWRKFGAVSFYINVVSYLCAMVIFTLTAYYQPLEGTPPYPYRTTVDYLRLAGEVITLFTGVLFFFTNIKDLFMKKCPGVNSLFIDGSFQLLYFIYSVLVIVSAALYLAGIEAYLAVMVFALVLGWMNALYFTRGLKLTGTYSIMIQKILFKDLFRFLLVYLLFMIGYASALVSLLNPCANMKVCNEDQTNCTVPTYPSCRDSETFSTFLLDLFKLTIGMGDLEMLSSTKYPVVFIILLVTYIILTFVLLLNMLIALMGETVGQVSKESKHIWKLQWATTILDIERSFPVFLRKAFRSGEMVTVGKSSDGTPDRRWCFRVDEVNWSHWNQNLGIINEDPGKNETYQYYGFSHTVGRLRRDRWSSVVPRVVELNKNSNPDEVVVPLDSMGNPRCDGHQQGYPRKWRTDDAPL
Sequence of Sodium channel protein type 5 subunit alpha (Q14524 whole entry): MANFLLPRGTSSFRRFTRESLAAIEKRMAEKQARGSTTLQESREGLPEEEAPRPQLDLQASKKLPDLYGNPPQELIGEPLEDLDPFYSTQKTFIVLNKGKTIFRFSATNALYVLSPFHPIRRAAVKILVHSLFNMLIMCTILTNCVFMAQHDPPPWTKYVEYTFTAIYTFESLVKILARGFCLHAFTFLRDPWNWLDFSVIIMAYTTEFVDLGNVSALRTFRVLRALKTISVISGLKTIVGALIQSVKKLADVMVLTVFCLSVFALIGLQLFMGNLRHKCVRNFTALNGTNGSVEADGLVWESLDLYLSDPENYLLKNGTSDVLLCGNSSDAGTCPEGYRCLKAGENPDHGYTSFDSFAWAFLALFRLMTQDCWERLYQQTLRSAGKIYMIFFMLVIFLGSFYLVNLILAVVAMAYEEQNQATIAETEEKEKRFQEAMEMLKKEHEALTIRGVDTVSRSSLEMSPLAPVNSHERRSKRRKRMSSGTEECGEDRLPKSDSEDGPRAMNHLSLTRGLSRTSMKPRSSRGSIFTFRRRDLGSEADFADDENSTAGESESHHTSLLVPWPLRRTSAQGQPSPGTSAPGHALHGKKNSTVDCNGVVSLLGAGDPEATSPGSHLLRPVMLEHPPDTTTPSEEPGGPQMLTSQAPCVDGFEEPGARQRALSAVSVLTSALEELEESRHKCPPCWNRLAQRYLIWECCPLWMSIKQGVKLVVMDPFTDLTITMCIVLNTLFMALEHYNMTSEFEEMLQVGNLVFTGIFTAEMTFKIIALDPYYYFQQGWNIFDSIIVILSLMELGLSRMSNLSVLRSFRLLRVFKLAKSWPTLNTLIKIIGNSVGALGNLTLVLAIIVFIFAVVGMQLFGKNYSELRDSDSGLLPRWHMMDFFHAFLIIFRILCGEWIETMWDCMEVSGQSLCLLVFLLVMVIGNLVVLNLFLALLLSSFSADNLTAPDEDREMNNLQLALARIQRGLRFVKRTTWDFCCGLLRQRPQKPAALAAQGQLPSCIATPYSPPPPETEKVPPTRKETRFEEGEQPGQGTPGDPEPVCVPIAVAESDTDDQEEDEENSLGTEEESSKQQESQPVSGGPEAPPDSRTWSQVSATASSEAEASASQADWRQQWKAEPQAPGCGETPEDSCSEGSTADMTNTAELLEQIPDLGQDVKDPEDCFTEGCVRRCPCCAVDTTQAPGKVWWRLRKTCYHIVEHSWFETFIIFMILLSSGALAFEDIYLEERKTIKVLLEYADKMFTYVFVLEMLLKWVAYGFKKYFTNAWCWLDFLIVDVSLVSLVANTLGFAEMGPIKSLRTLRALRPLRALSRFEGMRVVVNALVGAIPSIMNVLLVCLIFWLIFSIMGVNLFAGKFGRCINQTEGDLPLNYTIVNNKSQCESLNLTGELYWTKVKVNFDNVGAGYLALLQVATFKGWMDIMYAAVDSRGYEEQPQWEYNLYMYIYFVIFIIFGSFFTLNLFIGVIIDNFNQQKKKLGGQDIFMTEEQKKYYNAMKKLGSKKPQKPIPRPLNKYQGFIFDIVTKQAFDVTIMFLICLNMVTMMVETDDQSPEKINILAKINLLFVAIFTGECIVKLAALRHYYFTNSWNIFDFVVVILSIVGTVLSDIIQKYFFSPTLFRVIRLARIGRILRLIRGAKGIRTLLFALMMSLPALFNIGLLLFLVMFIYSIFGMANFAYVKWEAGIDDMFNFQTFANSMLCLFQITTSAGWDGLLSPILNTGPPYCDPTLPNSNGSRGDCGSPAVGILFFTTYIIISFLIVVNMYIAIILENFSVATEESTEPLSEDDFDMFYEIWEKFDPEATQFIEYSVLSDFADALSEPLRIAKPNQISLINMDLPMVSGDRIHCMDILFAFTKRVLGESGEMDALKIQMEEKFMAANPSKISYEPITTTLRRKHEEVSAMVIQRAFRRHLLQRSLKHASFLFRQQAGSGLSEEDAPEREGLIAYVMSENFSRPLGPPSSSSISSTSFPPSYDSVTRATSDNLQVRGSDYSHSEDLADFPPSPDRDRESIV
Sequence of Transient receptor potential cation channel subfamily V member 4 (Rattus norvegicus) (Q9ERZ8 whole entry): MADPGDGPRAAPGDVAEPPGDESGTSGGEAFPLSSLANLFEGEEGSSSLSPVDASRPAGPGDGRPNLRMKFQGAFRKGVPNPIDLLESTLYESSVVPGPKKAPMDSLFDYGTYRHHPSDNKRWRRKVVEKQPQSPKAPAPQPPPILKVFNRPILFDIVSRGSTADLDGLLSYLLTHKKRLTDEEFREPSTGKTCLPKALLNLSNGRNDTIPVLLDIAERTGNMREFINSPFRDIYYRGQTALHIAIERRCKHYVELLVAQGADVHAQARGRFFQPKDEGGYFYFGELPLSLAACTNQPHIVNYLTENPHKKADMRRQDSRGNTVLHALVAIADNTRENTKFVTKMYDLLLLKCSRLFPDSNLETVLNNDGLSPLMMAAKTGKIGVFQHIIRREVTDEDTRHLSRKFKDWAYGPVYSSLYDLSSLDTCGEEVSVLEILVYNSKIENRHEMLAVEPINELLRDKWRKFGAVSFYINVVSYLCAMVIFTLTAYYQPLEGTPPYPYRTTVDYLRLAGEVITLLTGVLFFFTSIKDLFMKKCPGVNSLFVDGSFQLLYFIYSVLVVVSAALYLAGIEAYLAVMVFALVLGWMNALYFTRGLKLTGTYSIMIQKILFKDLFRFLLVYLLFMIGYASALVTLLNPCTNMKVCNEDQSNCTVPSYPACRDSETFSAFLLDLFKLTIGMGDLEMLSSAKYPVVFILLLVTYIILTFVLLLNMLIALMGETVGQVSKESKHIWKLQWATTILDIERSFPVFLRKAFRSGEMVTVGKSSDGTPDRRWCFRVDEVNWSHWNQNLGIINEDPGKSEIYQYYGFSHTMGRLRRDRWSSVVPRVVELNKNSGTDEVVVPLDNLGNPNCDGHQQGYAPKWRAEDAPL
Sequence of Transient receptor potential cation channel subfamily V member 4 (Rattus norvegicus, UniProt Q9ERZ8) (Q9ERZ8 whole entry): as above
Sequence of Potassium voltage-gated channel subfamily A member 5 (Homo sapiens) (P22460 whole entry): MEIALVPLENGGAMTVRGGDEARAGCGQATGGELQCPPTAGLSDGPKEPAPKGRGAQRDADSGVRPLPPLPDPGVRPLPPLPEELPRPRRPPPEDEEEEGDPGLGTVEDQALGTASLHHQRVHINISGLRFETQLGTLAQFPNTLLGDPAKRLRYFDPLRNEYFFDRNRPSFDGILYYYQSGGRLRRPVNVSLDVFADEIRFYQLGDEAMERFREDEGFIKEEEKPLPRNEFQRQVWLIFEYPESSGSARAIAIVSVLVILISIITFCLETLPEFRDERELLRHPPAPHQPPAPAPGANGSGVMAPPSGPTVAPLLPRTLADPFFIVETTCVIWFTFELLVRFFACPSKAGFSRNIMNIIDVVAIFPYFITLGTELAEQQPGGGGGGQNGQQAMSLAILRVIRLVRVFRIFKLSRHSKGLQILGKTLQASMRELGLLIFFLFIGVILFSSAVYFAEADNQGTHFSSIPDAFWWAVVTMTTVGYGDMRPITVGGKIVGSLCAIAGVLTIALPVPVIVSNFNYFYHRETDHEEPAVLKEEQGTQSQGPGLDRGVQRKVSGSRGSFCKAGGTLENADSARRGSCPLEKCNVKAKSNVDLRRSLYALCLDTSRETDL

SMILES | pIC50 [3] | bioavailability [7] [%] | half-life [8] [h] | clearance [12] [mL/min/kg] | further results
Cc1cccc(N2CCC(n3c(NC(C)C)nc4c(C(=O)N(C)C)c(Cl)c(Cl)cc43)CC2)c1 | 6.90 | 76 | 3.2 | 12 | –
CC(C)Nc1nc2c(C(=O)N(C)C)c(Cl)c(Cl)cc2n1C1CCN(C(=O)Nc2ccccc2)CC1 | 5.60 | – | – | – | –
CC(C)Nc1nc2c(C(=O)N(C)C)c(Cl)c(Cl)cc2n1C1CCN(c2ccc(C(C)(C)C)cc2)CC1 | 7.30 | 39 | 3.7 | 34 | –
CC(C)Nc1nc2c(C(=O)N(C)C)c(Cl)c(Cl)cc2n1C1CCN(S(=O)(=O)c2ccc(Cl)cc2)CC1 | 5.40 | – | – | – | –
CC(C)Nc1nc2c(C(=O)N(C)C)c(Cl)c(Cl)cc2n1C1CCN(c2ccccc2)CC1 | 6.70 | – | – | – | –
CC(C)Nc1nc2c(C(=O)N(C)C)c(Cl)c(Cl)cc2n1-c1ccc(N2CCCCC2)cc1 | 6.20 | – | – | – | –
CC(C)Nc1nc2c(C(=O)N(C)C)c(Cl)c(Cl)cc2n1C1CCN(Cc2ccccc2)CC1 | 6.00 | – | – | – | –
CC(C)Nc1nc2c(C(=O)N(C)C)c(Cl)c(Cl)cc2n1C1CCN(c2ccc(C(C)(C)C(=O)O)cc2)CC1 | < 5.00 | – | – | – | –
Cc1ccc(N2CCC(n3c(NC(C)C)nc4c(C(=O)N(C)C)c(Cl)c(Cl)cc43)CC2)cc1 | 6.90 | 38 | 1.6 | 18 | –
CC(C)Nc1nc2c(C(=O)N(C)C)c(Cl)c(Cl)cc2n1CC1CCN(c2ccccc2)CC1 | 5.30 | – | – | – | –
CC(C)Nc1nc2c(C(=O)N(C)C)c(Cl)c(Cl)cc2n1C1CCN(C(=O)c2ccc(C(C)(C)C)cc2)CC1 | 5.90 | – | – | – | –

These reach a higher pIC50 [3]. Values come first.

pIC50 [3] | bioavailability [7] [%] | half-life [8] [h] | clearance [12] [mL/min/kg] | SMILES | further results
7.50 | 31 | 1.6 | 13 | CC(C)Nc1nc2c(C(=O)N(C)C)c(Cl)c(Cl)cc2n1C1CCN(c2ccc(C(C)(C)C#N)cc2)CC1 | Cp(f) (Plasma [1]): 4.4%; Cp(f) (Plasma [2]): 3.3%; pIC50 [4]: 7.49; inhibition (INH) [5]: Not Active; Activity (Rattus norvegicus [6]): Non-toxic; Activity [9]: inactive; inhibition (INH) [10]: Not Active; Activity (Rattus norvegicus [11]): Active; Activity [13]: inactive; Activity (Rattus norvegicus [14]): inactive; Activity (Rattus norvegicus [15]): Dose-dependent effect; inhibition [16]: inactive
7.50 | 7 | 2.8 | 9.3 | CC(C)Nc1nc2c(C(=O)N(C)C)c(Cl)c(Cl)cc2n1C1CCN(c2ccc(C3CCCCC3)cc2)CC1 | –
8.49 | 22 | 2.1 | 25 | CC(C)Nc1nc2c(C(=O)N(C)C)c(Cl)c(Cl)cc2n1C1CCN(c2ccc(C3(C#N)CCOCC3)cc2)CC1 | –
7.90 | 36 | 2.1 | 46 | CC(C)Nc1nc2c(C(=O)N(C)C)c(Cl)c(Cl)cc2n1C1CCN(c2ccc(OC(C)C)cc2)CC1 | –
7.80 | – | – | – | COC(=O)C(C)(C)c1ccc(N2CCC(n3c(NC(C)C)nc4c(C(=O)N(C)C)c(Cl)c(Cl)cc43)CC2)cc1 | t1/2 (Plasma [17]): BLD; Stability (Plasma [18]): Unstable

Reference: ChEMBL document CHEMBL2321766, “Optimization of a Novel Series of TRPV4 Antagonists with In Vivo Activity in a Model of Pulmonary Edema” (ACS Med Chem Lett, 2013)
